In brackets after ≈: the same amount, converted by molar mass.
Legend:
[1] = tested on: Mycobacterium tuberculosis; assay: Antibacterial activity against Mycobacterium tuberculosis rv0443 knockout strain incubated for 10 days by resazurin dye based microtiter plate assay; format: functional; settings: rv0443, 240 h, time 10 day
Summary of the method: (§1)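 MIC in 7H9-ADC-Tween 80 medium. Strains (CDC1551 WT, rv0443 KO) grown to mid-log (OD600 ~0.8), diluted to OD600 0.01, exposed to serial antibiotic dilutions for 10 days at 37 °C; MIC read by resazurin blue test.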

[2] = tested on: Mycobacterium tuberculosis; assay: Antibacterial activity against wild type Mycobacterium tuberculosis CDC1551 incubated for 10 days by resazurin dye based microtiter plate assay; format: functional; settings: CDC1551, 240 h, time 10 day; summary of the method: as §1

CO[C@H]1/C=C/O[C@@]2(C)Oc3c(C)c(O)c4c(O)c(c(/C=N/N5CCN(C)CC5)c(O)c4c3C2=O)NC(=O)/C(C)=C\C=C\[C@H](C)[C@H](O)[C@@H](C)[C@@H](O)[C@@H](C)[C@H](OC(C)=O)[C@@H]1C [RIFAMPIN]
MIC [1]: 2.5 ng/mL (≈ 3.04 nM)
MIC [2]: 2.5 ng/mL (≈ 3.04 nM)

From ChEMBL document CHEMBL5252635, “The Mycobacterium tuberculosis mycothiol S-transferase is divalent metal-dependent for mycothiol binding and transfer” (2023)
